This is a sample that favours compounds with a hit; in the whole collection about 4% have one here.
Yeast life ext: compounds extending yeast replicative lifespan, primary screen, S. cerevisiae, OD615. actives 0.68% (n = 130,000). S. cerevisiae growth with nicotinamide; deaD strain in restrictive glucose medium. inhibition of the nicotinamide effect, % at 10 µM;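 active = inhibition above a set limit, placed 3 SD over the median of all compounds, cut at about 26% in these data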;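 also: 0% = nicotinamide-treated wells and 100% = cells grown without nicotinamide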
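Material: Modified budding yeast, DeaD strain | Medium: Restrictive glucose medium | Probe or stimulus: 1.5 mM nicotinamide | Dosing: Single dose 10 µM compound, 0.25% DMSO | Times: 48 h at 30 °C | Technique: OD615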
Yeast growth inh: growth inhibitors of yeast BB579 in restrictive medium, primary screen, yeast lifespan-shortening project, S. cerevisiae | OD615, 48 h | inhibition, % at 10 µM | actives 0.51% (n = 140,000) | AID 804, 2007;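 active = inhibition above a set limit, 3 SD over the mean compound inhibition, cut at about 44% in these data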
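Test system: S. cerevisiae DeaD strain BB579 yeast; Medium: restrictive CSMM-D medium; Compound: one dose, 10 µM compound with 0.25% DMSO; Incubation: 4 h cell preincubation, 48 h compound exposure, 30 °C humidified; Signal: OD at 615 nm; Benchmarks: amphotericin B at 10 µg/mL as positive control.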
Measles CPE: compounds protecting cells from measles virus cytopathic effect, primary screen, measles RdRp inhibitor project, single point, MLSMR library, absorbance. AID 841, 2007. Measles virus-infected cells, CPE protection. protection (pct of control), % at 4 µM. actives 1.5% (n = 140,000); in the data active = protection mostly above about 24%, no sharp cut-off; inactive = mostly below about 26%
RAM inhibit: inhibitors of the yeast RAM network, primary screen, dse1pr::URA3 reporter, 5-FOA selection. inhibition, % at 50 µM. actives 1.8% (n = 190,000). S. cerevisiae dse1pr::URA3 reporter, 5-FOA growth OD615, 2 d; analog-sensitive cbk1-as2 kinase mutant strain;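 active = inhibition above a set limit, 3 SD over mean compound inhibition, cut at about 8.4% in these data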;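 also: 0% = DMSO-only wells with no growth and 100% = 10 µM 1-NA-PP1 full growth; inhibition rescues growth on 5-FOA so higher OD means more RAM inhibition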
MDM2 E3 inh: MDM2-luciferase reporter signal enhancers, primary screen, MDM2 E3 ligase inhibitor project, cell-based, luminescence, 1536-well | signal enhancement, % at 5 µM | cell-based MDM2 ubiquitination luciferase reporter, 2 h; 0 = plate control, 100 = twice control, blank-subtracted | actives 0.11% (n = 210,000);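 active = signal enhancement of 30% or more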;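 also: luminescence tracks abundance of the self-degrading MDM2-luciferase fusion protein; higher signal means inhibition of MDM2 E3 ligase activity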
Target sequence (Q00987 whole entry, looked up, the tested form may be a part): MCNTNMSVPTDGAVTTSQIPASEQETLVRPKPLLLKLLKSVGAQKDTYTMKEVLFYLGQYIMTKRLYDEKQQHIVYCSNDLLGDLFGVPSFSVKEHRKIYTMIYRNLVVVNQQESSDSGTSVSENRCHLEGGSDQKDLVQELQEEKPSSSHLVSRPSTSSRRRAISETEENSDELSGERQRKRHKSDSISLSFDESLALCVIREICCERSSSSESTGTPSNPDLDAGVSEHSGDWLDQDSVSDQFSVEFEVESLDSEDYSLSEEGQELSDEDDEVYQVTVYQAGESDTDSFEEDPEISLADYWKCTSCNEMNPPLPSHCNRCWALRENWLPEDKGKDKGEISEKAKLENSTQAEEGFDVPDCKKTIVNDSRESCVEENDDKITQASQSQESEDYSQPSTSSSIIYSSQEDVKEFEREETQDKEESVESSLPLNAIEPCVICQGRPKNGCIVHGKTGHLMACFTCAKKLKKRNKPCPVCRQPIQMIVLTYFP
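Timing – 2 h compound exposure at 37 °C · Assay system – mammalian cells stably expressing self-ubiquitinating, self-degrading MDM2 E3–luciferase fusion · Amount – 2000 cells seeded into each well · Measure – % luminescence enhancement versus blank-corrected plate control mean · Measured by – SteadyLite luminescence, 15 min reagent step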
INS promoter inh: inhibitors of insulin promoter-driven GFP, primary screen, imaging, TRM-6 cells, eGFP reporter, cell count; reporter expression induced with tamoxifen; inhibition, % at 2 µM; actives 0.9% (n = 130,000); AID 1273, 2008;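 active = inhibition above the mean plus 3 SD, with well images judged a real hit on visual review, cut at about 60% in these data, passing the limit was not always enough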
Starred values were filed as active, the others as inactive; x = no result shown.

SMILES	Yeast life ext	Yeast growth inh	Measles CPE	RAM inhibit	MDM2 E3 inh	INS promoter inh
Cc1ccc(CSc2ncnc3c2cnn3-c2ccc(C)cc2)cc1	4	-28	10	9.5*	-7	-3
COc1cccc(C2CC(c3cccs3)=NN2C(=O)CSc2nc3c(cnn3-c3ccc(F)cc3)c(=O)[nH]2)c1OC (stereo not drawn)	6	-29	1	11*	x	-61
O=C(CN1CCOCC1)Nc1ccccc1Cl	-15	-10	60*	-1	-2	4
Cc1c(N2C(=O)c3ccccc3C2(O)c2ccccc2)c(=O)n(-c2ccccc2)n1C (stereo not drawn)	x	x	x	x	3	x
CC(=C/C(=O)O)/C=C/c1ccco1	28*	-24	7	-1	-9	6
COc1ccccc1-n1c(=O)oc2ccc(Cl)cc2c1=O	-15	53*	14	3	-11	14
CCN(CC)C(=O)c1sc(NC(=O)c2ccc(C)c([N+](=O)[O-])c2)c(C#N)c1C	-9	-34	7	1	0	x
Cc1ccc2nsnc2c1S(=O)(=O)NCc1cccnc1	-17	0	39*	3	-6	64
CCOC(=O)N1CCN(C(=O)CN(c2ccc3c(c2)OCO3)S(C)(=O)=O)CC1	-11	8	8	1	-10	79*
CCC(=O)Nc1nc2cc(OC)ccc2s1	-10	-16	10	0	-25	-10
Cn1c(/C=C/c2ccc([N+](=O)[O-])o2)nc2ccccc2c1=O	3	82*	1	0	-6	5
O=c1[nH][nH]c(=S)n1-c1ccccc1C(F)(F)F	x	x	x	x	-10	x
O=C(N/N=C\C=C\c1ccc2c(c1)OCO2)C1COc2cc3ccccc3cc2O1 (stereo not drawn)	-9	-32	37*	4	-3	-62
COc1ccc(NS(=O)(=O)c2cc(NC(=O)[C@@H](NC(=O)c3ccccc3)C(C)C)ccc2C)cc1	1	-33	10	8.6*	20	10
O=C(Nc1nc(-c2ccccn2)cs1)c1cc2ccccc2o1	x	x	x	-1	-14	-14
O=C(Nc1nccs1)C1CC2CCC1C2 (stereo not drawn)	0	-42	23	1	-7	14
Cc1cc(C)nc(S/C=C/C(=O)c2ccccc2F)n1	x	x	x	x	39*	x
CCN(CC)S(=O)(=O)c1cc(NS(=O)(=O)c2cccc(Cl)c2)ccc1C	12	-28	19	8	-4	-74
C(=N\Nc1nc(-c2ccccc2)cs1)/c1cccs1	-8	-15	22	1	-11	43
CCCCCCN(C(=O)CCCCCN1C(=O)NC(c2ccccc2)C(C(=O)OCc2ccccc2)=C1C)C(C(=O)NCCCC)c1ccc(OCC(=O)OC)c(C(=O)OC)c1 (stereo not drawn)	x	x	x	x	1	x
CN1Cc2cc(C(=O)c3ccccc3O)cnc2NC1=O	-9	-15	13	0	x	38
Clc1ccc(-c2cc(COc3ccc4ccccc4c3)no2)cc1	-5	-35	14	3	-15	0
Cc1ccccc1N1Cc2ccccc2C1	-6	-16	26	1	3	6
CC1CCC2C(=O)N(c3ccc(S(=O)(=O)c4ccccc4)cc3)C(=O)C2C1 (stereo not drawn)	4	-35	14	5	3	-33
CSc1ccccc1C(=O)Nc1cccc(C(C)O)c1 (stereo not drawn)	-9	-9	8	-1	-7	40
CCN(c1ccccc1)S(=O)(=O)c1cc(C(=O)Nc2ccc(F)c(F)c2)ccc1F	-2	-26	27	11*	-6	x
Cc1ccc(-n2nc(C(=O)c3ccccc3)n3c(=O)cc(-c4ccccc4)nc23)cc1	-4	-39	26*	4	-8	x
CCOC(=O)CSc1nc(C)c2cccc(C)c2n1	x	x	x	x	-12	x
CC(C)N=C(NS(=O)(=O)NC(=O)c1ccccc1)c1ccccc1	x	x	x	0	4	x
Cc1cc(NC(=O)COc2ccc(N(C)S(=O)(=O)c3ccccc3)cc2)no1	-12	-6	64*	1	-15	79*
